Laboratory results published in ChEMBL document CHEMBL1275556, “High prevalence of plasmid-mediated quinolone resistance genes qnr and aac(6')-Ib-cr in clinical isolates of Enterobacteriaceae from nine teaching hospitals in China” (2008).
In brackets after ≈: the same amount, converted by molar mass.

Experiments:
[1] = test system: Klebsiella pneumoniae; assay: Antimicrobial activity against aac(6')-Ib-cr-positive Klebsiella pneumoniae GZ40 harboring GyrA S83I, ParC S80I mutant, wild-type GyrB and qnrB genes by agar dilution method in presence of Tazobactam; type: functional
How it was run: (§1)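 MICs were determined by the CLSI agar dilution method (M7-A7) and interpreted against CLSI M100-S17 breakpoints.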

[2] = test system: Enterobacter cloacae; assay: Antimicrobial activity against aac(6')-Ib-cr-negative Enterobacter cloacae SH39 harboring GyrA S83I, ParC S80I mutant, wild-type GyrB and qnrA genes by agar dilution method in presence of Tazobactam; type: functional; how it was run: as §1
[3] = test system: Enterobacter cloacae; assay: Antimicrobial activity against aac(6')-Ib-cr-negative Enterobacter cloacae GZ47 harboring qnrB and qnrS genes by agar dilution method in presence of Tazobactam; type: functional; how it was run: as §1
[4] = test system: Klebsiella pneumoniae; assay: Antimicrobial activity against aac(6')-Ib-cr-negative Klebsiella pneumoniae SY22T harboring qnrS gene by agar dilution method in presence of Tazobactam; type: functional; how it was run: as §1
[5] = test system: Klebsiella pneumoniae; assay: Antimicrobial activity against aac(6')-Ib-cr-positive Klebsiella pneumoniae WH99 harboring wild-type GyrA, ParC, GyrB and qnrB genes by agar dilution method in presence of Tazobactam; type: functional
How it was run: (§2)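 MICs measured by CLSI agar dilution (M7-A7) and interpreted against CLSI M100-S17 breakpoints. Strains were clinical Enterobacteriaceae isolates or the azide-resistant E. coli J53 recipient.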

[6] = test system: Citrobacter freundii; assay: Antimicrobial activity against aac(6')-Ib-cr-positive Citrobacter freundii PU55T harboring wild-type GyrA, ParC, GyrB and qnrA genes by agar dilution method in presence of Tazobactam; type: functional; how it was run: as §1
[7] = test system: Escherichia coli; assay: Antimicrobial activity against aac(6')-Ib-cr-positive Escherichia coli FJ3T harboring wild-type GyrA, ParC, GyrB and qnrB genes by agar dilution method in presence of Tazobactam; type: functional
How it was run: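 Transconjugants came from conjugation of qnr and/or aac(6')-Ib-cr donors into azide-resistant E. coli J53. […] MICs were measured by CLSI agar dilution (M7-A7) and interpreted per M100-S17.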

[8] = test system: Citrobacter freundii; assay: Antimicrobial activity against aac(6')-Ib-cr-positive Citrobacter freundii JS33 harboring GyrA T83I mutant, wild-type ParC, GyrB, qnrA and qnrB genes by agar dilution method in presence of Tazobactam; type: functional; how it was run: as §1
[9] = test system: Klebsiella pneumoniae; assay: Antimicrobial activity against aac(6')-Ib-cr-negative Klebsiella pneumoniae SY22 harboring GyrA S83I, ParC S80I mutant, wild-type GyrB and qnrS genes by agar dilution method in presence of Tazobactam; type: functional; how it was run: as §2
[10] = test system: Citrobacter freundii; assay: Antimicrobial activity against aac(6')-Ib-cr-positive Citrobacter freundii JN1T by agar dilution method in presence of Tazobactam; type: functional
How it was run: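 MIC by CLSI agar dilution (M7-A7), with categories interpreted per CLSI M100-S17.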

[11] = test system: Klebsiella pneumoniae; assay: Antimicrobial activity against aac(6')-Ib-cr-positive Klebsiella pneumoniae WH99 harboring wild-type GyrA, ParC, GyrB and qnrB genes by agar dilution method in presence of clavulanic acid; type: functional; how it was run: as §2
[12] = test system: Klebsiella pneumoniae; assay: Antimicrobial activity against aac(6')-Ib-cr-negative Klebsiella pneumoniae SY22T harboring qnrS gene by agar dilution method; type: functional; how it was run: as §1
[13] = test system: Citrobacter freundii; assay: Antimicrobial activity against aac(6')-Ib-cr-positive Citrobacter freundii PU55 harboring GyrA T83I, ParC S80I mutant, wild-type GyrB, qnrA genes by agar dilution method; type: functional; how it was run: as §1
[14] = test system: Klebsiella pneumoniae; assay: Antimicrobial activity against aac(6')-Ib-cr-positive Klebsiella pneumoniae SY26 harboring GyrA S83I, ParC S80I mutant, wild-type GyrB and qnrB genes by agar dilution method in presence of clavulanic acid; type: functional; how it was run: as §2
[15] = test system: Escherichia coli; assay: Antimicrobial activity against aac(6')-Ib-cr-positive Escherichia coli FJ3T harboring wild-type GyrA, ParC, GyrB and qnrB genes by agar dilution method
[16] = test system: Klebsiella pneumoniae; assay: Antimicrobial activity against aac(6')-Ib-cr-positive Klebsiella pneumoniae JN41 harboring GyrA S83I, ParC S80I mutant, wild-type GyrB and qnrB genes by agar dilution method in presence of clavulanic acid; type: functional
How it was run: (§3)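 MICs were determined by CLSI agar dilution (M7-A7) and interpreted by CLSI M100-S17 breakpoints. The curator's line names the β-lactamase inhibitor added.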

[17] = test system: Enterobacter cloacae; assay: Antimicrobial activity against aac(6')-Ib-cr-negative Enterobacter cloacae FJ67 harboring […] and qnrS genes by agar dilution method; type: functional
[18] = test system: Klebsiella pneumoniae; assay: Antimicrobial activity against aac(6')-Ib-cr-positive Klebsiella pneumoniae GZ40 harboring GyrA S83I, ParC S80I mutant, wild-type GyrB and qnrB genes by agar dilution method; type: functional; how it was run: as §1
[19] = test system: Enterobacter cloacae; assay: Antimicrobial activity against aac(6')-Ib-cr-negative Enterobacter cloacae FJ67 harboring […] and qnrS genes by agar dilution method in presence of clavulanic acid; type: functional; how it was run: as §1
[20] = test system: Klebsiella pneumoniae; assay: Antimicrobial activity against aac(6')-Ib-cr-negative Klebsiella pneumoniae SY22 harboring GyrA S83I, ParC S80I mutant, wild-type GyrB and qnrS genes by agar dilution method in presence of clavulanic acid; type: functional; how it was run: as §3
[21] = test system: Enterobacter cloacae; assay: Antimicrobial activity against aac(6')-Ib-cr-negative Enterobacter cloacae GZ47 harboring qnrB and qnrS genes by agar dilution method in presence of clavulanic acid; type: functional; how it was run: as §2
[22] = test system: Citrobacter freundii; assay: Antimicrobial activity against aac(6')-Ib-cr-negative Citrobacter freundii JN64 harboring GyrA T83I, wild-type ParC, GyrB and qnrA genes by agar dilution method in presence of clavulanic acid; type: functional; how it was run: as §1
[23] = test system: Citrobacter freundii; assay: Antimicrobial activity against aac(6')-Ib-cr-negative Citrobacter freundii JN64T harboring qnrA gene by agar dilution method; type: functional; how it was run: as §1
[24] = test system: Klebsiella pneumoniae; assay: Antimicrobial activity against aac(6')-Ib-cr-positive Klebsiella pneumoniae JN132 harboring GyrA S83I, ParC S80I mutant, wild-type GyrB and qnrB genes by agar dilution method; type: functional
How it was run: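 MICs were determined on clinical isolates by CLSI agar dilution (M7-A7) and interpreted against CLSI M100-S17 breakpoints.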

[25] = test system: Enterobacter cloacae; assay: Antimicrobial activity against aac(6')-Ib-cr-negative Enterobacter cloacae FJ61 harboring GyrA S83I, GyrA D87A, ParC S80I mutant, wild-type GyrB and qnrS genes by agar dilution method in presence of clavulanic acid; type: functional; how it was run: as §2
[26] = test system: Citrobacter freundii; assay: Antimicrobial activity against aac(6')-Ib-cr-negative Citrobacter freundii JN64T harboring qnrA gene by agar dilution method in presence of clavulanic acid; type: functional
How it was run: (§4)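 Transconjugants came from conjugation of qnr and/or aac(6')-Ib-cr-carrying donors with azide-resistant E. coli J53. […] MICs were determined by CLSI agar dilution (M7-A7) and interpreted by M100-S17.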

[27] = test system: Enterobacter cloacae; assay: Antimicrobial activity against aac(6')-Ib-cr-negative Enterobacter cloacae FJ67T harboring qnrS gene by agar dilution method; type: functional
[28] = test system: Citrobacter freundii; assay: Antimicrobial activity against aac(6')-Ib-cr-positive Citrobacter freundii PU55T harboring wild-type GyrA, ParC, GyrB and qnrA genes by agar dilution method
[29] = test system: Enterobacter cloacae; assay: Antimicrobial activity against aac(6')-Ib-cr-negative Enterobacter cloacae FJ67T harboring qnrS gene by agar dilution method in presence of clavulanic acid; type: functional; how it was run: as §4
[30] = test system: Escherichia coli; assay: Antimicrobial activity against Escherichia coli J53 harboring wild-type GyrA, ParC, GyrB genes by agar dilution method
[31] = test system: Citrobacter freundii; assay: Antimicrobial activity against aac(6')-Ib-cr-positive Citrobacter freundii TJ15T harboring wild-type GyrA, ParC, GyrB genes by agar dilution method in presence of clavulanic acid; type: functional; how it was run: as §1

Structure (SMILES): CCN1CCN(C(=O)N[C@@H](C(=O)N[C@@H]2C(=O)N3[C@@H]2SC(C)(C)[C@@H]3C(=O)O)c2ccccc2)C(=O)C1=O [PIPERACILLIN]
- MIC [1]: > 256 µg/mL
- MIC [2]: 2 µg/mL
- MIC [3]: 4 µg/mL
- MIC [4]: 1 µg/mL
- MIC [5]: 8 µg/mL
- MIC [6]: 4 µg/mL
- MIC [7]: 1 µg/mL
- MIC [8]: 8 µg/mL
- MIC [9]: 4 µg/mL
- MIC [10]: 2 µg/mL

Structure (SMILES): CO/N=C(\C(=O)N[C@@H]1C(=O)N2C(C(=O)O)=C(COC(C)=O)CS[C@H]12)c1csc(N)n1 [CEFOTAXIME]
- MIC [11]: 64 µg/mL
- MIC [12]: 0.5 µg/mL (≈ 1.1 µM)
- MIC [13]: 128 µg/mL (≈ 281 µM)
- MIC [14]: 8 µg/mL
- MIC [15]: 64 µg/mL (≈ 141 µM)
- MIC [16]: 0.032 µg/mL
- MIC [17]: 256 µg/mL (≈ 562 µM)
- MIC [18]: > 256 µg/mL
- MIC [19]: 0.25 µg/mL
- MIC [20]: 0.064 µg/mL
- MIC [21]: 8 µg/mL
- MIC [22]: 128 µg/mL
- MIC [23]: 16 µg/mL (≈ 35.1 µM)
- MIC [24]: 32 µg/mL (≈ 70.3 µM)
- MIC [25]: 8 µg/mL
- MIC [26]: 0.064 µg/mL
- MIC [27]: 64 µg/mL (≈ 141 µM)
- MIC [28]: 0.064 µg/mL (≈ 0.141 µM)
- MIC [29]: 0.032 µg/mL
- MIC [30]: 0.032 µg/mL (≈ 0.0703 µM)
- MIC [31]: 0.125 µg/mL
